Bioassay records: PubChem, several laboratories
Hits are enriched below; roughly 2.2% of the tested compounds scored in any of these assays.
Wee1 degr inh = Wee1 degradation inhibitors, primary screen, cell-based, HeLa, Wee1K328M-luciferase, luminescence. Wee1-like protein kinase (Homo sapiens), P30291. HeLa Luc-Wee1K328M stability; 100% = proteasome inhibitor MG132 effect. reporter increase, % at 5 µM. 220,000 tested, 1.2% active. AID 1321, 2008;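 active = activation above the mean of all tested compounds plus 3 SD, set per screening run, cut at about 8.8% in these data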;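 note: cells exposed to compound for 20 h before luminescence read; 0% = DMSO alone and 100% = MG132 at 30 µM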
Target sequence (P30291 whole entry K328M): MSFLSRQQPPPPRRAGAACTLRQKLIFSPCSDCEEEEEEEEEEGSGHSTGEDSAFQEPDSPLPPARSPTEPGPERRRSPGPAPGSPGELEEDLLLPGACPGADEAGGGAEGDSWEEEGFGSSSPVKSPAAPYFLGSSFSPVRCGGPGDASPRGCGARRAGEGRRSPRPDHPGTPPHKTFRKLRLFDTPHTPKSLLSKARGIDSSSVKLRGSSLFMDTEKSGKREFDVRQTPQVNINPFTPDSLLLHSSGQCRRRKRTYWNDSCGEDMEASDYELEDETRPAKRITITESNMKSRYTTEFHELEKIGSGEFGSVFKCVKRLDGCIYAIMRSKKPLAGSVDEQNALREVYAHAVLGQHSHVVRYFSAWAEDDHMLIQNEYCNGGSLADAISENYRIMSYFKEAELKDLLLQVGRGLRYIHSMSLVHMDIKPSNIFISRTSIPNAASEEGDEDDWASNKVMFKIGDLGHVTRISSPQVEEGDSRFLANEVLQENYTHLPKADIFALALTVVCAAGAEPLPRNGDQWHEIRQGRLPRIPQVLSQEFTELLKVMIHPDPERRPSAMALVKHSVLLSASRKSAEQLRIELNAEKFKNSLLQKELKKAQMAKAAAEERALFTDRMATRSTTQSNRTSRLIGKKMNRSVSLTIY
PKD1 inh = inhibitors of human PKD1 kinase, biochemical, fluorescence polarization. Serine/threonine-protein kinase D1 (Homo sapiens), Q15139. inhibition, % (concentration not given with the values). AID 797, 2007. PKD1 kinase fluorescence polarization assay. 200,000 tested, 0.056% active; in the data active = inhibition above about 50%
TRAIL sens C8 = viability loss with TRAIL in NB7+C8 cells, primary screen, TRAIL sensitizer project, cell-based, ATPlite luminescence; inhibition (viability loss, TRAIL sensitization), % at 10 µM; 360,000 tested, 1% active; AID 624354, 2012;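 active = compounds causing at least 50% loss of cell viability in the single-dose screen, relative to plate controls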
FLuc stim CS = FLuc activators, initial screening, artefact control for FLuc-dependent activation tests, biochemical, ATPlite luminescence. ATPlite luciferase biochemical, 10 min; 0 = ATP-free wells, 1 = DMSO control. Luciferin 4-monooxygenase (Photinus pyralis), P08659. AID 1027, 2008. 200,000 tested, under 10 active. activation factor at 10 µM;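 active = luciferase activation factor, scaled between plate controls, of at least 2 with compound at 10 µM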
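Assay system: Luciferase/luciferin detection reagent, cell-free biochemical luciferase assay / Also added: ATP substrate / Schedule: 10 min at ambient temperature / Measured by: luminescence measurement of luciferase light output / Benchmarks: low control with PBS replacing ATP, high control enzyme plus ATP without compound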
PPC-1+TRAIL kill = compounds killing PPC-1 cancer cells with TRAIL present, primary screen, TRAIL potentiator project, ATPLite luminescence, uHTS. PPC-1 cells + TRAIL, ATPLite viability luminescence. 220,000 tested, 0.41% active. cell killing (% activity), % at 4 µM or 5 µM. AID 1443, 2008;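 active = cell killing above 50% in the first pass at 4 µM, then a duplicate retest at 5 µM averaging 50% or more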;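 note: plate controls were cells with TRAIL plus DMSO for no effect and medium-only wells lacking cells for full effect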
FLuc inh counter = firefly luciferase enzyme inhibitors, primary screen, artefact control for luciferase-based inhibitor screens, biochemical, luminescence, ATPLite; 200,000 tested, 1.5% active; 10 min; Luciferin 4-monooxygenase (Photinus pyralis), P08659; AID 1006, 2008; inhibition, % at 10 µM;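 active = inhibition above about 50% when tested at 10 µM, limit read from the data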
* marks the source's active call; other numbers are inactive results.

What do the screens show for `CCNC(=S)N/N=C(\C)c1ccc(N2CCOCC2)cc1`?
Wee1 degr inh: 1; PKD1 inh: -2; TRAIL sens C8: -1; FLuc stim CS: 1; PPC-1+TRAIL kill: 6; FLuc inh counter: -3

Results for COc1ccc(CCNC(=O)COC(=O)CCC(=O)c2ccc(F)cc2)cc1 ?
Wee1 degr inh: 11*; PKD1 inh: -8; TRAIL sens C8: -12; FLuc stim CS: 0.9; PPC-1+TRAIL kill: 4; FLuc inh counter: 5

How did COc1cc2ccccc2cc1C(=O)Nc1sc2c(c1C(N)=O)CCN(C(C)C)C2 do in these assays?
TRAIL sens C8: 83*

Results for COc1ccccc1/C=C/C(=O)OCC(=O)Nc1c(F)cccc1F ?
Wee1 degr inh: 0; PKD1 inh: -4; TRAIL sens C8: -1; FLuc stim CS: 0.4; PPC-1+TRAIL kill: 0; FLuc inh counter: 64*

Results for CC1CN(C(=O)COC(=O)c2ccc3ncsc3c2)CC(C)O1 (configuration not stated) ?
TRAIL sens C8: -1

What do the screens show for `CCCC1/C(=N/O)CC(c2ccccc2)NC1c1ccccc1` (configuration not stated)?
Wee1 degr inh: 9.1*; PKD1 inh: -6; TRAIL sens C8: -5; FLuc stim CS: 1.1; PPC-1+TRAIL kill: 26; FLuc inh counter: -6

What do the screens show for `O=C(/C=C/c1ccco1)Nc1ccc2c(c1)OCO2`?
Wee1 degr inh: 6; PKD1 inh: -3; TRAIL sens C8: 24; FLuc stim CS: 0.3; PPC-1+TRAIL kill: 27; FLuc inh counter: 66*

How did O=C1COc2ccc(C(=O)COC(=O)/C=C/c3ccc(Br)o3)cc2N1 do in these assays?
TRAIL sens C8: -24

How did c1ccc2sc(-c3ccncc3)nc2c1 do in these assays?
Wee1 degr inh: -1; TRAIL sens C8: -2; PPC-1+TRAIL kill: 8

How did COc1ccc(/C=N/NC(=S)Nc2cccc(C(=O)O)c2)cc1 do in these assays?
Wee1 degr inh: -3; PKD1 inh: -10; TRAIL sens C8: 21; FLuc stim CS: 0.4; PPC-1+TRAIL kill: 41; FLuc inh counter: 56*

How did CCOC(=O)C1(CCCc2ccccc2)CCN(C(=O)CCC2=NNC(=O)CC2)CC1 do in these assays?
Wee1 degr inh: 11*; PKD1 inh: 0; TRAIL sens C8: -3; FLuc stim CS: 1; PPC-1+TRAIL kill: 3; FLuc inh counter: -1

How did O=C(CNC1CCCCCC1)Nc1ccccc1N1CCCCC1 do in these assays?
Wee1 degr inh: 8.9*; PKD1 inh: 1; TRAIL sens C8: 22; FLuc stim CS: 1.1; PPC-1+TRAIL kill: 8; FLuc inh counter: -10

Results for Nc1ccc2nc(-c3ccc(N)c(Cl)c3)[nH]c2c1 ?
Wee1 degr inh: 1; PKD1 inh: -11; TRAIL sens C8: 31; FLuc stim CS: 0.5; PPC-1+TRAIL kill: 40; FLuc inh counter: 52*

Results for CCCS(=O)(=O)c1ncc(Cl)c(C(=O)Nc2ccc(S(=O)(=O)Nc3ncccn3)cc2)n1 ?
TRAIL sens C8: -2

What do the screens show for `CCOCCCNc1nc2ccccc2[nH]1`?
Wee1 degr inh: 10*; PKD1 inh: -5; TRAIL sens C8: -2; FLuc stim CS: 1; PPC-1+TRAIL kill: 8; FLuc inh counter: -1

How did COC(=O)c1ccc(NC(=O)CNC(=O)C2CCCCC2)cc1 do in these assays?
Wee1 degr inh: -2; PKD1 inh: 2; TRAIL sens C8: 5; FLuc stim CS: 1.1; PPC-1+TRAIL kill: 11; FLuc inh counter: -7

Results for CCOc1ccc(-c2nnc(-c3cccs3)o2)cc1 ?
Wee1 degr inh: -2; PKD1 inh: -4; TRAIL sens C8: 37; FLuc stim CS: 0.3; PPC-1+TRAIL kill: 37; FLuc inh counter: 65*

Results for CCC(=O)OCC(=O)c1c(N)n(Cc2ccccc2)c(=O)n(C)c1=O ?
Wee1 degr inh: -2; PKD1 inh: -4; TRAIL sens C8: 1; FLuc stim CS: 1; PPC-1+TRAIL kill: 11; FLuc inh counter: -2

Results for Cc1cccc2nc(-c3ccco3)oc(=O)c12 ?
TRAIL sens C8: -2

How did O=C(Nc1nc2ccccc2n1CCN1CCCC1)C1CCCCC1 do in these assays?
Wee1 degr inh: -3; PKD1 inh: 1; TRAIL sens C8: 14; FLuc stim CS: 1; PPC-1+TRAIL kill: 10; FLuc inh counter: -4

What do the screens show for `Cc1ccc(S(=O)(=O)NCC(=O)N2CCOCCOCCOCC2)cc1`?
TRAIL sens C8: 6

How did COc1ccc(CC(=O)OCC(=O)c2c[nH]c3ccccc23)cc1 do in these assays?
TRAIL sens C8: 2

What do the screens show for `CC(=O)NCCN=Cc1sc2ccccc2c1O`?
Wee1 degr inh: 0; PKD1 inh: 10; TRAIL sens C8: -1; FLuc stim CS: 1; PPC-1+TRAIL kill: 11; FLuc inh counter: -2

What do the screens show for `Cc1ccnc(NC(=O)/C=C/c2cccs2)c1`?
Wee1 degr inh: 4; PKD1 inh: 8; TRAIL sens C8: 79*; FLuc stim CS: 0.1; PPC-1+TRAIL kill: 68*; FLuc inh counter: 92*

How did CC1CC(C)CN(S(=O)(=O)c2ccc3c(c2)oc(=O)n3CC(=O)NCCCOC(C)C)C1 (configuration not stated) do in these assays?
TRAIL sens C8: 12

How did C[C@@H]1CN([C@H](C)CO)C(=O)c2cc(NS(=O)(=O)c3cn(C)cn3)ccc2O[C@@H]1CN(C)S(C)(=O)=O do in these assays?
TRAIL sens C8: -5

What do the screens show for `COc1cc(OC)cc(C(=O)NNC(=O)c2cc(S(=O)(=O)N3CCOCC3)ccc2F)c1`?
TRAIL sens C8: -13

How did Fc1ccc(-n2nnc(-c3ccccc3Cl)n2)cc1 do in these assays?
TRAIL sens C8: 10

Results for CC1CCc2c(sc(NC(=O)C3=COCCO3)c2C(N)=O)C1 (configuration not stated) ?
TRAIL sens C8: 55*

Results for O=C(CSc1nnc(-c2ccc(Br)cc2)o1)Nc1cccc2ccccc12 ?
Wee1 degr inh: 0; PKD1 inh: 0; TRAIL sens C8: -5; FLuc stim CS: 1; PPC-1+TRAIL kill: 2; FLuc inh counter: -1

What do the screens show for `C=CCOc1ccc(C[C@H](N)C(=O)NC[C@H]2O[C@@H](n3cnc4c(N)ncnc43)[C@H](O)[C@@H]2O)cc1`?
TRAIL sens C8: 3

What do the screens show for `Cc1cc(/C=C2\SC(N)=NC2=O)c(C)n1-c1ccccc1`?
Wee1 degr inh: 1; PKD1 inh: 6; TRAIL sens C8: 42; FLuc stim CS: 0.2; PPC-1+TRAIL kill: 39; FLuc inh counter: 83*

Results for Cc1ccc(CSc2nnc(-c3cccnc3)o2)cc1 ?
Wee1 degr inh: 0; PKD1 inh: 4; TRAIL sens C8: 54*; FLuc stim CS: 1.1; PPC-1+TRAIL kill: -8; FLuc inh counter: -7
